Reference: ChEMBL document CHEMBL4480464, “Bioactive Dimeric Acylphloroglucinols from the Mexican Fern Elaphoglossum paleaceum” (J Nat Prod, 2019)
Active and inactive are the calls of the source. The calls are words filed in the database; no cut-off is given here.

Legend:
[1] = target: T1, Amine oxidase [flavin-containing] B (Rattus norvegicus, UniProt P19643); assay: Inhibition of Wistar rat brain MAOB using kynuramine as substrate preincubated for 15 mins followed by substrate addition and measured after 15 mins by fluorescence assay
T1 sequence (P19643 whole entry): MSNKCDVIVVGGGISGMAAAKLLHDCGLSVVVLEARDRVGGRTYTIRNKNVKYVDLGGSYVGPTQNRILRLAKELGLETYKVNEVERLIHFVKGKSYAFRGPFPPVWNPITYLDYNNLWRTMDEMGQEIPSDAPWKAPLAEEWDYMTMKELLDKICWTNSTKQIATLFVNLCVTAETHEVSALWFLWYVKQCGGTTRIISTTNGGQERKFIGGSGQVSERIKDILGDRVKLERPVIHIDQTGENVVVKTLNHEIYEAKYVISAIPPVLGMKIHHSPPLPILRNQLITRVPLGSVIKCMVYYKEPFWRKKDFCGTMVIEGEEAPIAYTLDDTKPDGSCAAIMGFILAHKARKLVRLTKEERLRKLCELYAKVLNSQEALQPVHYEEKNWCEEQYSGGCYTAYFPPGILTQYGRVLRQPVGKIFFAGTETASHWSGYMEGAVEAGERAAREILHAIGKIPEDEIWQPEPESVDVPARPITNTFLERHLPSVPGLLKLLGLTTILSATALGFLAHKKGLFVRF
Summary of the method: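 Enzyme: unpurified mitochondrial homogenate from brains (cerebellum removed) of adult male Wistar rats (180−220 g), adjusted to 2500 μg/mL protein in PBS pH 7.4. Samples dissolved in 10% DMSO, tested over 0.1−100 μg/mL. Kynuramine 1 mM substrate; pargyline 10 μM as MAO-B-selective reference. Both incubations at 37 °C; stopped with 2 M NaOH. 4-Hydroxyquinoline read at ex 315/em 380 nm. Triplicate; IC50 as mean ± standard error.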

[2] = tested on: SiHa; assay: Cytotoxicity against human SiHa cells measured after 72 hrs by sulforhodamine B assay; format: functional, cell-based
Summary of the method: (§1)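 Sulforhodamine B assay on human cancer lines in RPMI-1640 with 10% FBS, 104 cells/mL, 37 °C, 5% CO2. Treated in triplicate at about 70% confluence with 0.16–20 μg/mL sample in DMSO for 72 h. IC50 taken as concentration giving 50% of control growth, from a log10 concentration versus % viable cells plot.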

[3] = tested on: MCF7; assay: Cytotoxicity against human MCF7 cells measured after 72 hrs by sulforhodamine B assay; format: functional, cell-based; details: MCF7, 72 h; summary of the method: as §1
[4] = Selectivity index, ratio of IC50 for human HSF30 cells to IC50 for human HF6 cells
Summary of the method: (§2)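 SI calculated as IC50 in HFS-30 fibroblasts divided by IC50 in each cancer line, all from the 72 h sulforhodamine B assay.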

[5] = Cytotoxicity against human HSF30 cells measured after 72 hrs by sulforhodamine B assay; format: cell-based
Summary of the method: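 HFS-30 normal human skin fibroblasts grown in DMEM with 10% FBS at 37 °C, 5% CO2. Treated in triplicate at about 70% confluence with 0.16–20 μg/mL sample in DMSO for 72 h. Sulforhodamine B read-out. IC50 is concentration giving 50% of control growth.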

[6] = Cytotoxicity against human HF6 cells measured after 72 hrs by sulforhodamine B assay; format: functional, cell-based; summary of the method: as §1
[7] = tested on: PC-3; assay: Cytotoxicity against human PC3 cells measured after 72 hrs by sulforhodamine B assay; format: functional, cell-based; details: PC-3, 72 h; summary of the method: as §1
[8] = Selectivity index, ratio of IC50 for human HSF30 cells to IC50 for human MCF7 cells; format: toxicity; details: HSF30 cells and MCF7 cells, read-out: Ratio IC50; summary of the method: as §2
[9] = species: Rattus norvegicus; assay: Selectivity index, ratio of IC50 for Wistar rat brain MAOB to Wistar rat brain MAOA
[10] = target: T2, Amine oxidase [flavin-containing] A (Rattus norvegicus, UniProt P21396); assay: Inhibition of Wistar rat brain MAOA using kynuramine as substrate preincubated for 15 mins followed by substrate addition and measured after 15 mins by fluorescence assay
T2 sequence (P21396 whole entry): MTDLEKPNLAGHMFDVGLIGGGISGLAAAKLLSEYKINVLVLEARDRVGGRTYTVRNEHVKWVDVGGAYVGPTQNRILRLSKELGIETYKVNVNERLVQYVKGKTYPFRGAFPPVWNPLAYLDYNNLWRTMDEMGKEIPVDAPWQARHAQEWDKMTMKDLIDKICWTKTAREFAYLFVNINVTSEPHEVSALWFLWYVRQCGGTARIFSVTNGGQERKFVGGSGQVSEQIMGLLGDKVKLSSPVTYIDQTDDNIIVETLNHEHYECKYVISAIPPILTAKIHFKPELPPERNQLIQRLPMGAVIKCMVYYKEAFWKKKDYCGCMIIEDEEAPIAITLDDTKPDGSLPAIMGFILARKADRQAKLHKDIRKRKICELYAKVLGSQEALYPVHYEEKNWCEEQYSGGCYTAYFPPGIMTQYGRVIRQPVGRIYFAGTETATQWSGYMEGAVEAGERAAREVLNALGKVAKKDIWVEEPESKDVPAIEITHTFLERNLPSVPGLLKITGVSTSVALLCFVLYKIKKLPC
Summary of the method: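 Unpurified mitochondrial homogenate from brains of male Wistar rats (180–220 g), adjusted to 2500 μg/mL protein in PBS pH 7.4. Sample from 10% DMSO stock, tested over 0.1–100 μg/mL. Enzyme and sample preincubated 15 min at 37 °C, kynuramine (1 mM) added, incubated 15 min at 37 °C, stopped with 2 M NaOH. Triplicate.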

[11] = Selectivity index, ratio of IC50 for human HSF30 cells to IC50 for human PC3 cells; format: toxicity; details: HSF30 cells and PC3 cells, read-out: Ratio IC50; summary of the method: as §2
[12] = Selectivity index, ratio of IC50 for human HSF30 cells to IC50 for human SiHa cells; format: toxicity; details: HSF30 cells and SiHa cells, read-out: Ratio IC50; summary of the method: as §2
[13] = Cytotoxicity against LPS-induced mouse RAW264.7 cells assessed as cell viability at 82 uM measured after 24 hrs by resazurin dye based fluorescence assay; details: LPS-induced RAW264.7 cells, read-out: Activity
Summary of the method: (§3)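 After the 24 h LPS (1 μg/mL) plus compound exposure and nitrite sampling, RAW264.7 wells given fresh DMEM-F12 with 10% heat-inactivated FBS plus resazurin (2 mM stock). Incubated a further 10 h at 37 °C, 5% CO2. Viability read as resorufin fluorescence. Vehicle Tween 80. Three independent experiments, mean ± SD.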

[14] = tested on: RAW264.7; assay: Cytotoxicity against LPS-induced mouse RAW264.7 cells assessed as cell killing at 123 to 164 uM measured after 24 hrs by resazurin dye based fluorescence assay; details: raw264.7, 24 h; summary of the method: as §3
[15] = tested on: RAW264.7; assay: Antiinflammatory activity in mouse RAW264.7 cells assessed as inhibition of LPS-induced nitric oxide production at 41 uM after 24 hrs by Griess assay; format: functional, cell-based
Summary of the method: (§4)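 Murine RAW264.7 macrophages in DMEM-F12 with 10% heat-inactivated FBS, no antibiotics, 37 °C, 5% CO2. Cells (2 × 10^5 cells/mL) preincubated 1 h, then compound added in Tween 80 vehicle, then stimulated with LPS 1 μg/mL for 24 h. Nitrite in medium measured by Griess reagent, absorbance 540 nm, quantified against NaNO2 standard curve. Triplicate, mean ± SEM.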

[16] = tested on: RAW264.7; assay: Cytotoxicity against LPS-induced mouse RAW264.7 cells assessed as effect on cell viability at 41 uM measured after 24 hrs by resazurin dye based fluorescence assay; details: raw264.7, 24 h; summary of the method: as §3
[17] = tested on: RAW264.7; assay: Cytotoxicity against LPS-induced mouse RAW264.7 cells assessed as effect on cell viability at 46 uM measured after 24 hrs by resazurin dye based fluorescence assay; details: raw264.7, 24 h; summary of the method: as §3
[18] = tested on: RAW264.7; assay: Cytotoxicity against LPS-induced mouse RAW264.7 cells assessed as cell killing at 92 to 185 uM measured after 24 hrs by resazurin dye based fluorescence assay; details: raw264.7, 24 h; summary of the method: as §3
[19] = tested on: RAW264.7; assay: Antiinflammatory activity in mouse RAW264.7 cells assessed as inhibition of LPS-induced nitric oxide production at 46 uM after 24 hrs by Griess assay; format: functional, cell-based; summary of the method: as §4

## C#CCN(C)Cc1ccccc1 [PARGYLINE]
[1]
  IC50: 220 nM

## CC(=O)O[C@H]1C(=O)[C@@]2(C)[C@H]([C@H](OC(=O)c3ccccc3)[C@]3(O)C[C@H](OC(=O)[C@H](O)[C@@H](NC(=O)c4ccccc4)c4ccccc4)C(C)=C1C3(C)C)[C@]1(OC(C)=O)CO[C@@H]1C[C@@H]2O [PACLITAXEL]
[2]
  IC50: 1400 nM
[3]
  IC50: 50 nM
[4]
  Ratio IC50: 0.001
[5]
  IC50: 2 nM
[6]
  IC50: 1600 nM
[7]
  IC50: 150 nM

## CCCC(=O)c1c(O)c(CC2=C(O)[C@](C)(C/C=C(\C)CCC=C(C)C)C(O)=C(C(C)=O)C2=O)c(O)c(CC=C(C)C)c1OC
[2]
  IC50: 5600 nM
[8]
  selectivity ratio: 0.0025
[3]
  IC50: > 10000 nM
[4]
  Ratio IC50: 0.013
[9]
  Ratio IC50: 3.5
[5]
  IC50: 80 nM
[10]
  IC50: 1300 nM
[6]
  IC50: 6400 nM
[11]
  selectivity ratio: 0.029
[12]
  selectivity ratio: 0.015
[7]
  IC50: 2900 nM
[13]
  viability at 24 h, 82 µM: 50%
[14]
  Activity: 100%
[15]
  inhibition: Active
[16]
  Activity: Non-Toxic
[1]
  IC50: 4400 nM

## COc1cc([C@@H]2c3cc4c(cc3[C@H](O)[C@H]3COC(=O)[C@H]23)OCO4)cc(OC)c1OC [PODOFILOX]
[2]
  IC50: 100 nM
[8]
  selectivity ratio: 0.45
[3]
  IC50: 5 nM
[4]
  Ratio IC50: 0.002
[5]
  IC50: 2 nM
[6]
  IC50: 1000 nM
[11]
  selectivity ratio: 0.11
[12]
  selectivity ratio: 0.02
[7]
  IC50: 200 nM

## CCCC(=O)c1c(OC)cc(O)c(CC2=C(O)[C@](C)(C/C=C(\C)CCC=C(C)C)C(O)=C(C(C)=O)C2=O)c1O
[2]
  IC50: 6000 nM
[8]
  selectivity ratio: 0.0002
[3]
  IC50: > 10000 nM
[4]
  Ratio IC50: 0.0005
[9]
  Ratio IC50: 0.1
[5]
  IC50: 9 nM
[10]
  IC50: 31000 nM
[6]
  IC50: > 10000 nM
[11]
  selectivity ratio: 0.005
[12]
  selectivity ratio: 0.002
[7]
  IC50: 1700 nM
[17]
  Activity: Non-Toxic
[18]
  Activity: 100%
[1]
  IC50: 4700 nM
[19]
  inhibition: Active
